Test results from ChEMBL document CHEMBL4152221, “Synthesis and structure-activity relationship of furoquinolinediones as inhibitors of Tyrosyl-DNA phosphodiesterase 2 (TDP2)” (Eur J Med Chem, 2018).
Activity calls are given as the source filed them.

Legend:
[1] = biological target: T1, Tyrosyl-DNA phosphodiesterase 2 (Homo sapiens) (UniProt O95551); assay: (§1) Inhibition of recombinant human TDP2 using TY18 (alpha-[32P]-cordycepin-3'-labeled) as substrate after 15 mins by PAGE analysis
T1 sequence (whole entry): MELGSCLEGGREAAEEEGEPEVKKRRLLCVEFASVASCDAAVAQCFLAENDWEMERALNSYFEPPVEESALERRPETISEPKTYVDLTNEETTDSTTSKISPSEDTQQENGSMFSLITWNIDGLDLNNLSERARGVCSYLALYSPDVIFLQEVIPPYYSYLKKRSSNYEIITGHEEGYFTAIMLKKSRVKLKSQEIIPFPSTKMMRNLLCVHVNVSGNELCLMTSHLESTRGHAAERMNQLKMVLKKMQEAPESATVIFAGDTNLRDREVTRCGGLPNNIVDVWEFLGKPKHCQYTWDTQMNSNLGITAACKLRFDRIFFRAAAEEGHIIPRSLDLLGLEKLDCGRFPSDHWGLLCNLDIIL
In short: (§2)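 32P-cordycepin-3'-labeled TY18 substrate at 1 nM with 25 pM recombinant human TDP2, 15 min at room temperature. Buffer: 50 mM Tris-HCl pH 7.5, 80 mM KCl, 5 mM MgCl2, 0.1 mM EDTA, 1 mM DTT, 40 μg/mL BSA, 0.01% Tween 20. Six or eight three-fold dilutions up to 111 μM. Gel densitometry; IC50 is mean ± SD of ≥3 independent experiments. Positive control: SV-163.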

[2] = biological target: T2, Tyrosyl-DNA phosphodiesterase 2 (Homo sapiens, UniProt O95551); assay: as §1; in short: as §2
T2 sequence (O95551 whole entry): T1 sequence (whole entry)

[3] = biological target: T3, Tyrosyl-DNA phosphodiesterase 1 (Homo sapiens, UniProt Q9NUW8); assay: Inhibition of recombinant TDP1 (unknown origin) at 111 uM using 5'-[32P]-labeled N14Y as substrate after 15 mins by PAGE analysis
T3 sequence (Q9NUW8 whole entry): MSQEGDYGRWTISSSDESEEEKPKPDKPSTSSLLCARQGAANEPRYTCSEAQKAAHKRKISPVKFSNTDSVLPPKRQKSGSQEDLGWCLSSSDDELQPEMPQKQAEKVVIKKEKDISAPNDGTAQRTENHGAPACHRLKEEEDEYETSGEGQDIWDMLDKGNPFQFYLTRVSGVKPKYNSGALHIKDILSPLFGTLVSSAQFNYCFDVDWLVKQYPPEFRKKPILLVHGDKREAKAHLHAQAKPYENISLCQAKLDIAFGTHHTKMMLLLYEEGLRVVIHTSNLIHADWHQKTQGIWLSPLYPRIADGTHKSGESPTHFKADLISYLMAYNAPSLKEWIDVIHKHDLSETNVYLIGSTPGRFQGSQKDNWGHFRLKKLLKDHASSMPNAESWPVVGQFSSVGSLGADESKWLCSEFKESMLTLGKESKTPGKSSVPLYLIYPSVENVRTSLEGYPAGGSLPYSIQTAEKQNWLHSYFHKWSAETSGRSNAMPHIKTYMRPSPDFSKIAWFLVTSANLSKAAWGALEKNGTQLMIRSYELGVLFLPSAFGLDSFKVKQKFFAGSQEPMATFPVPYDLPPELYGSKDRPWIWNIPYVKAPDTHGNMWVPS
In short: (§3)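 5'-32P-labeled N14Y (3'-phosphotyrosyl single-stranded oligo) at 1 nM with 10 pM recombinant TDP1, 15 min at room temperature. Three-fold dilutions up to 111 μM. Gels scanned and quantified by densitometry. Positive control: AM-8-3.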

[4] = biological target: T2, Tyrosyl-DNA phosphodiesterase 2; assay: Inhibition of human TDP2 expressed in TDP2 deficient chicken DT40 whole cell extracts using TY19 DNA as substrate after 15 mins by PAGE analysis
In short: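 Extract from 1×10^7 TDP2-knockout DT40 cells complemented with human TDP2, lysed 15 min on ice, spun at 12000 g for 10 min, stored at -80 °C. TY19 substrate at 1 nM with 5 μg/mL extract, ±inhibitor, 15 min at room temperature in LMP2 buffer. Gel densitometry. IC50 is mean ± SD of ≥3 independent experiments.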

[5] = biological target: T1, Tyrosyl-DNA phosphodiesterase 2 (Homo sapiens); assay: Inhibition of recombinant human TDP2 at 111 uM using alpha-[32P]-cordycepin-3'-labeled TY18 as substrate after 15 mins by PAGE analysis; in short: as §2
[6] = biological target: T4, DNA topoisomerase 1 (Homo sapiens) (UniProt P11387); assay: Inhibition of Top1 (unknown origin) assessed as decrease in relaxation of supercoiled pBR322 DNA at 25 uM
T4 sequence (whole entry): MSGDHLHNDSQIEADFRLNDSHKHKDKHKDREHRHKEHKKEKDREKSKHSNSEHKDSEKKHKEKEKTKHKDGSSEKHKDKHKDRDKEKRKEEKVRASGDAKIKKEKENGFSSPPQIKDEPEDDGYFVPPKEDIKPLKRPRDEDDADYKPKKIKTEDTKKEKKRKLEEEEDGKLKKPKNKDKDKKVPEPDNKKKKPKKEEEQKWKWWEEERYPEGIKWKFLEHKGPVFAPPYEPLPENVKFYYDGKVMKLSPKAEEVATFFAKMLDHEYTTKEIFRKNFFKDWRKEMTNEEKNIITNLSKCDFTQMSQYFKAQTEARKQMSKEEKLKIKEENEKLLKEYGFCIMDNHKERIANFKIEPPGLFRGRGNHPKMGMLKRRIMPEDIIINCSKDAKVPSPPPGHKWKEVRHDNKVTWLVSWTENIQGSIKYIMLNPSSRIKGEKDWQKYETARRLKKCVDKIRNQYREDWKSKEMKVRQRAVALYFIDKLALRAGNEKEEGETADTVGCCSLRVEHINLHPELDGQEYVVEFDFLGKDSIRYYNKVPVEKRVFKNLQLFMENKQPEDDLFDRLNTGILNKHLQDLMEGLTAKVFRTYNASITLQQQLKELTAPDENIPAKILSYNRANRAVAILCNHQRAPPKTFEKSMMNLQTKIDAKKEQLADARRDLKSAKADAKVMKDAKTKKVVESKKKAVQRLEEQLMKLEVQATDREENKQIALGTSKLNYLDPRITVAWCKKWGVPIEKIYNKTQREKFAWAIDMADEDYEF
In short: (§4)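 Supercoiled pBR322 plasmid incubated with TOP1 or TOP2 enzyme, with or without test compound at 25 μM. Relaxed and supercoiled forms separated on agarose gel. Positive controls: camptothecin for TOP1, etoposide for TOP2.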

[7] = biological target: DNA topoisomerase 2-alpha (Homo sapiens) (UniProt P11388); assay: Poisoning activity at Top2alpha in human CCRF-CEM cells assessed as TOP2-DNA covalent cleavage complex up to 100 uM after 2 hrs by Western blot analysis based ICE assay; assay type: cell-based
Sequence of DNA topoisomerase 2-alpha (Homo sapiens) (P11388 whole entry): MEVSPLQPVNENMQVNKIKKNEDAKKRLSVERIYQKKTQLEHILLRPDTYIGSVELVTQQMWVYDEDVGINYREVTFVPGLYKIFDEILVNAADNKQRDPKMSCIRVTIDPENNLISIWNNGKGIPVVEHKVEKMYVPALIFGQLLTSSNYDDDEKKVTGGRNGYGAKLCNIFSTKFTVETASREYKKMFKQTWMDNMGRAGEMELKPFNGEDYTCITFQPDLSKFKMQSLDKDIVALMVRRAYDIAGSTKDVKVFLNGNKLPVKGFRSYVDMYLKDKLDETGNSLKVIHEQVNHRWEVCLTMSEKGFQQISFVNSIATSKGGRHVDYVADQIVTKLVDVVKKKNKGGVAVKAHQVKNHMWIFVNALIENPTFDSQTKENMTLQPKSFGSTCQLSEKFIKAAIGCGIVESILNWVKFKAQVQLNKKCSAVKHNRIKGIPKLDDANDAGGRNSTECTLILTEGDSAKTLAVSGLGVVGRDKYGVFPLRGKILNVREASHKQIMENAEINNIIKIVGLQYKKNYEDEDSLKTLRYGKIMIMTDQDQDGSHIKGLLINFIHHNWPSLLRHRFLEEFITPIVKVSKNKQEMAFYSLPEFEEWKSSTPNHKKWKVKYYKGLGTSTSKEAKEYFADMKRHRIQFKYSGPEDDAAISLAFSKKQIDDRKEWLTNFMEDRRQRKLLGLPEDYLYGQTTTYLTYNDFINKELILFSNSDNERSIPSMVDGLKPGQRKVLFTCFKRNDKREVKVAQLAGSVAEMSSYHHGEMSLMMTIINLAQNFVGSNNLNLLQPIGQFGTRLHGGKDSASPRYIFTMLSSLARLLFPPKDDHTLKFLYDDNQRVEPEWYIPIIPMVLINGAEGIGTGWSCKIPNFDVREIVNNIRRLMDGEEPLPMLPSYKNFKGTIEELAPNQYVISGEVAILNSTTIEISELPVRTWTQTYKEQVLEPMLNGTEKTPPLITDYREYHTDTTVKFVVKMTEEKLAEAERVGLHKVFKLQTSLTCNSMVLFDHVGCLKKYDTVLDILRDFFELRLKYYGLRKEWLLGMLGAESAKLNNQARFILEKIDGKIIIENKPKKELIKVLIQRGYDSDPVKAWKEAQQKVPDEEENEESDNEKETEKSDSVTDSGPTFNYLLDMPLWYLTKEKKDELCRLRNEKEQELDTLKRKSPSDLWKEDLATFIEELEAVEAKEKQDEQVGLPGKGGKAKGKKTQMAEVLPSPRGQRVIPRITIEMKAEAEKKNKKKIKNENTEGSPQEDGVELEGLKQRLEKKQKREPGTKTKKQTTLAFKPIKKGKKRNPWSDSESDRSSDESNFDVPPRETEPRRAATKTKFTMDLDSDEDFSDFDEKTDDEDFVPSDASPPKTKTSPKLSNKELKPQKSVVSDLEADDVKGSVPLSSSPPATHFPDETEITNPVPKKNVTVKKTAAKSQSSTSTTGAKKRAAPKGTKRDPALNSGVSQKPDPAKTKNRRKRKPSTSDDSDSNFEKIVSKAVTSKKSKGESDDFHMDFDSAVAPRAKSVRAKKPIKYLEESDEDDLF
In short: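 ICE assay: 60×10^5 CCRF-CEM cells exposed to compound for 2 h, then lysed in 1% Sarkosyl to detect TOP2–DNA covalent cleavage complexes. Etoposide at 10 and 50 μM served as positive control, with one lane co-treated with 10 μM etoposide.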

Homo sapiens = species on record: Homo sapiens; assay: Inhibition of Top2 (unknown origin) assessed as decrease in relaxation of supercoiled pBR322 DNA at 25 uM; in short: as §4
[8] = biological target: DNA topoisomerase 2-alpha (Homo sapiens) (UniProt P11388); assay: Poisoning activity at Top2alpha in human CCRF-CEM cells assessed as TOP2-DNA covalent cleavage complex up to 50 uM after 2 hrs by Western blot analysis based ICE assay; assay type: cell-based
In short: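 60×10^5 CCRF-CEM cells treated 2 h with compound at 10 or 50 μM, alone or combined with 10 μM etoposide, then lysed in 1% Sarkosyl. TOP2-DNA covalent complexes detected by ICE assay. Etoposide at 10 and 50 μM served as positive control.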

[9] = biological target: T3, Tyrosyl-DNA phosphodiesterase 1; assay: Inhibition of recombinant TDP1 (unknown origin) using 5'-[32P]-labeled N14Y as substrate after 15 mins by PAGE analysis; in short: as §3

Compound | inhibition [1] | IC50 [2] [µM] | inhibition [3] | IC50 [4] [µM] | inhibition [5] [%] | inhibition [6] | inhibition (Homo sapiens) | IC50 [9] [µM] | Activity [7] | Activity [8]
CCOC(=O)c1c(C)oc2c1C(=O)c1ncccc1C2=O | – | 11 | inactive | 22 | – | inactive | inactive | – | inactive | –
Cc1oc2c(c1C(=O)OC[C@@H](O)CO)C(=O)c1ncccc1C2=O | Dose-dependent effect | 12 | inactive | 14 | 100 | – | – | – | – | –
CCOC(=O)c1noc2c1C(=O)c1cccnc1C2=O | Dose-dependent effect | 1.9 | inactive | 2.1 | 100 | inactive | inactive | – | – | inactive
N#Cc1ccc2cc3c(=O)[nH]c(=O)nc-3n(-c3cccc(-c4nnn[nH]4)c3)c2c1 | Dose-dependent effect | – | – | – | 100 | – | – | – | – | –
CCOC(=O)c1noc2c1C(=O)c1ncccc1C2=O | Dose-dependent effect | 3.3 | inactive | 3.1 | 100 | inactive | inactive | – | – | –
Cc1oc2c(c1C(=O)OCCCO)C(=O)c1ncccc1C2=O | Dose-dependent effect | 17 | inactive | 11 | 100 | – | – | – | – | –
CC(=O)c1c(C)oc2c1C(=O)c1ncccc1C2=O | – | 35 | inactive | 36 | – | – | – | – | – | –
C#CCCOC(=O)c1c(C)oc2c1C(=O)c1ncccc1C2=O | – | 22 | inactive | 15 | – | – | – | – | – | –
Cc1oc2c(c1C(=O)Oc1cccc(-c3cn(CCCO)nn3)c1)C(=O)c1ncccc1C2=O | – | 8.1 | inactive | 8.3 | – | – | – | – | – | –
Cc1oc2c(c1C(=O)OC[C@H](O)CO)C(=O)c1ncccc1C2=O | – | 50 | inactive | 15 | – | – | – | – | – | –
Cc1oc2c(c1C(=O)Oc1ccc(S(C)(=O)=O)cc1)C(=O)c1ncccc1C2=O | – | 14 | inactive | 16 | – | – | – | – | – | –
CC(=O)N1CCN(c2ccc(OC(=O)c3c(C)oc4c3C(=O)c3ncccc3C4=O)cc2)CC1 | – | 37 | inactive | 34 | – | – | – | – | – | –
C#Cc1cccc(OC(=O)c2c(C)oc3c2C(=O)c2ncccc2C3=O)c1 | – | 43 | inactive | 13 | – | – | – | – | – | –

The next lines start with results.

inhibition [1] | IC50 [2] [µM] | inhibition [3] | IC50 [4] [µM] | inhibition [5] [%] | inhibition [6] | inhibition (Homo sapiens) | IC50 [9] [µM] | Compound | Activity [7] | Activity [8]
Dose-dependent effect | 18 | inactive | 10 | 100 | – | – | – | Cc1oc2c(c1C(=O)Oc1ccccc1)C(=O)c1ncccc1C2=O | – | –
Dose-dependent effect | 20 | inactive | 9.8 | 100 | – | – | – | Cc1oc2c(c1C(=O)OCCO)C(=O)c1ncccc1C2=O | – | –
Dose-dependent effect | 7.6 | inactive | 6.6 | 100 | – | – | – | Cc1oc2c(c1C(=O)Oc1ccccc1O)C(=O)c1ncccc1C2=O | – | –
– | 28 | – | – | – | – | – | 48 | Cc1oc2c(c1C(=O)Oc1ccc([N+](=O)[O-])cc1)C(=O)c1ncccc1C2=O | – | –
– | 22 | – | 24 | – | – | – | 38 | COC(=O)c1sccc1OC(=O)c1c(C)oc2c1C(=O)c1ncccc1C2=O | – | –
– | 22 | inactive | 13 | – | – | – | – | Cc1oc2c(c1C(=O)OCCOCCO)C(=O)c1ncccc1C2=O | – | –
– | 10 | inactive | 14 | – | – | – | – | Cc1oc2c(c1C(=O)Oc1ccccc1Cl)C(=O)c1ncccc1C2=O | – | –
Dose-dependent effect | 29 | inactive | 8.8 | 100 | – | – | – | Cc1oc2c(c1C(=O)Oc1cccc(O)c1)C(=O)c1ncccc1C2=O | – | –
– | 16 | inactive | 12 | – | – | – | – | Cc1oc2c(c1C(=O)Oc1cccc(N)c1)C(=O)c1ncccc1C2=O | – | –
